# From ChEMBL document CHEMBL1649442, “Genetic determinants of resistance to fusidic acid among clinical bacteremia isolates of Staphylococcus aureus” (2009)
# Experiments:
# Format in all cases: functional
# Staphylococcus aureus [1] = experiment: Antimicrobial activity against Staphylococcus aureus RN4220 transformed with Staphylococcus aureus isolate 27971 carrying pUB101 expressing cadX coding sequence by Etest
# Outline: (§1)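 Plasmid DNA was extracted from each clinical bacteremia isolate after overnight growth in LB with 0.5% glycine, using lysostaphin/lysozyme/proteinase K lysis and alkaline lysis. It was electroporated into restriction-negative S. aureus RN4220 (2.3 kV, 25 μF, 100 Ω) and transformants were selected on NYE agar with ampicillin 1 μg/ml at 37°C. Fusidic acid MIC was read by Etest on Mueller-Hinton agar following the manufacturer's instructions.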
# Staphylococcus aureus [2] = experiment: Antimicrobial activity against Staphylococcus aureus isolate 27980 expressing FusB and harboring pUB101 carrying cadX coding sequence by Etest
# Staphylococcus aureus [3] = experiment: Antimicrobial activity against cadXD coding sequence deficient Staphylococcus aureus isolate 28444 expressing FusB by Etest
# Outline: (§2)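 Fusidic acid-resistant S. aureus bacteremia clinical isolates, originally from Statens Serum Institut. MIC read by Etest on Mueller-Hinton agar, following the manufacturer's instructions. Liquid cultures grown in LB at 37°C with shaking at 200 rpm. fusB and cadXD presence checked by PCR and sequencing.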
# Staphylococcus aureus [4] = experiment: Antimicrobial activity against cadX coding sequence deficient Staphylococcus aureus isolate 28414 expressing FusC C90T mutant and harboring pMW2 by Etest
# Staphylococcus aureus [5] = experiment: Antimicrobial activity against cadXD coding sequence deficient Staphylococcus aureus isolate 27971 expressing FusB by Etest; outline: as §2
# Staphylococcus aureus [6] = experiment: Antimicrobial activity against Staphylococcus aureus RN4220 transformed with Staphylococcus aureus isolate 28444 carrying pUB101 expressing cadX coding sequence by Etest; outline: as §1
# Staphylococcus aureus [7] = experiment: Antimicrobial activity against cadX coding sequence deficient Staphylococcus aureus isolate 27768 expressing FusA Leu461Ser mutant and harboring pMW2 by Etest
# Staphylococcus aureus [8] = experiment: Antimicrobial activity against Staphylococcus aureus isolate 27624 expressing FusB and harboring pUB101 carrying cadX coding sequence by Etest
# Staphylococcus aureus [9] = experiment: Antimicrobial activity against cadX coding sequence deficient Staphylococcus aureus isolate 28150 expressing FusC and harboring pMW2 by Etest
# Staphylococcus aureus [10] = experiment: Antimicrobial activity against cadXD coding sequence deficient Staphylococcus aureus isolate 28332 expressing FusB by Etest; outline: as §2
# Staphylococcus aureus [11] = experiment: Antimicrobial activity against Staphylococcus aureus RN4220 transformed with Staphylococcus aureus isolate 28332 carrying pUB101 cadX coding sequence by Etest; outline: as §1
# Staphylococcus aureus [12] = experiment: Antimicrobial activity against cadX coding sequence deficient Staphylococcus aureus isolate 27962 expressing FusA Met453Ile mutant and harboring pMW2 by Etest
# Staphylococcus aureus [13] = experiment: Antimicrobial activity against Staphylococcus aureus isolate 28416 expressing FusC by Etest
# Staphylococcus aureus [14] = experiment: Antimicrobial activity against Staphylococcus aureus RN4220 transformed with Staphylococcus aureus isolate 27624 carrying pUB101 expressing cadX coding sequence by Etest; outline: as §1
# Staphylococcus aureus [15] = experiment: Antimicrobial activity against cadXD coding sequence deficient Staphylococcus aureus isolate 27856 expressing FusB by Etest; outline: as §2
# Staphylococcus aureus [16] = experiment: Antimicrobial activity against cadX coding sequence deficient Staphylococcus aureus isolate 28410 expressing FusC C90T mutant and harboring pMW2 by Etest
# Staphylococcus aureus [17] = experiment: Antimicrobial activity against Staphylococcus aureus RN4220 transformed with Staphylococcus aureus isolate 27856 carrying pUB101 expressing cadX coding sequence by Etest; outline: as §1
# Staphylococcus aureus [18] = experiment: Antimicrobial activity against Staphylococcus aureus isolate 28444 expressing FusB and harboring pUB101 carrying cadX coding sequence by Etest
# Staphylococcus aureus [19] = experiment: Antimicrobial activity against Staphylococcus aureus isolate 27657 expressing FusC by Etest
# Staphylococcus aureus [20] = experiment: Antimicrobial activity against cadX coding sequence deficient Staphylococcus aureus isolate 28400 expressing FusC C90T mutant and harboring pMW2 by Etest
# Staphylococcus aureus [21] = experiment: Antimicrobial activity against Staphylococcus aureus isolate 27856 expressing FusB and harboring pUB101 carrying cadX coding sequence by Etest
# Staphylococcus aureus [22] = experiment: Antimicrobial activity against Staphylococcus aureus isolate 27731 expressing FusA Ala71Val, Asp189Gly, Pro406Leu mutant and harboring pMW2 carrying cadX coding sequence by Etest
# Staphylococcus aureus [23] = experiment: Antimicrobial activity against Staphylococcus aureus isolate 28084 expressing FusC and harboring pMW2 carrying cadX coding sequence by Etest
# Staphylococcus aureus [24] = experiment: Antimicrobial activity against cadXD coding sequence deficient Staphylococcus aureus isolate 27980 expressing FusB by Etest; outline: as §2
# Staphylococcus aureus [25] = experiment: Antimicrobial activity against Staphylococcus aureus isolate 28130 expressing FusA Leu461Ser mutant pMW2 carrying cadX coding sequence by Etest
# Staphylococcus aureus [26] = experiment: Antimicrobial activity against Staphylococcus aureus isolate 28362 expressing FusA Val90Ile mutant by Etest
# Staphylococcus aureus [27] = experiment: Antimicrobial activity against cadX coding sequence deficient Staphylococcus aureus isolate 28335 expressing FusC C90T mutant and harboring pMW2 by Etest
# Staphylococcus aureus [28] = experiment: Antimicrobial activity against Staphylococcus aureus isolate 28332 expressing FusB and harboring pUB101 carrying cadX coding sequence by Etest
# Staphylococcus aureus [29] = experiment: Antimicrobial activity against Staphylococcus aureus isolate 27844 expressing FusA Ala376Val, Leu461Phe, Asp463Gly, Ala655Pro mutant and harboring pMW2 carrying cadX coding sequence by Etest
# Staphylococcus aureus [30] = experiment: Antimicrobial activity against Staphylococcus aureus RN4220 transformed with Staphylococcus aureus isolate 27980 carrying pUB101 expressing cadX coding sequence by Etest; outline: as §1
# Staphylococcus aureus [31] = experiment: Antimicrobial activity against cadXD coding sequence deficient Staphylococcus aureus isolate 27624 expressing FusB by Etest; outline: as §2
# Staphylococcus aureus [32] = experiment: Antimicrobial activity against Staphylococcus aureus isolate 27971 expressing FusB and harboring pUB101 carrying cadX coding sequence by Etest
compound,measurement,setting,value
CC(=O)O[C@H]1C[C@@]2(C)[C@@H](C[C@@H](O)[C@H]3[C@@]4(C)CC[C@@H](O)[C@@H](C)[C@@H]4CC[C@@]32C)/C1=C(\CCC=C(C)C)C(=O)O [FUSIDIC ACID],MIC,Staphylococcus aureus [1],8 µg/mL
same,MIC,Staphylococcus aureus [2],12 µg/mL
same,MIC,Staphylococcus aureus [3],0.064 µg/mL
same,MIC,Staphylococcus aureus [4],6 µg/mL
same,MIC,Staphylococcus aureus [5],0.094 µg/mL
same,MIC,Staphylococcus aureus [6],8 µg/mL
same,MIC,Staphylococcus aureus [7],8 µg/mL
same,MIC,Staphylococcus aureus [8],6 µg/mL
same,MIC,Staphylococcus aureus [9],8 µg/mL
same,MIC,Staphylococcus aureus [10],0.125 µg/mL
same,MIC,Staphylococcus aureus [11],8 µg/mL
same,MIC,Staphylococcus aureus [12],4 µg/mL
same,MIC,Staphylococcus aureus [13],8 µg/mL
same,MIC,Staphylococcus aureus [14],8 µg/mL
same,MIC,Staphylococcus aureus [15],0.094 µg/mL
same,MIC,Staphylococcus aureus [16],6 µg/mL
same,MIC,Staphylococcus aureus [17],8 µg/mL
same,MIC,Staphylococcus aureus [18],12 µg/mL
same,MIC,Staphylococcus aureus [19],8 µg/mL
same,MIC,Staphylococcus aureus [20],6 µg/mL
same,MIC,Staphylococcus aureus [21],8 µg/mL
same,MIC,Staphylococcus aureus [22],8 µg/mL
same,MIC,Staphylococcus aureus [23],12 µg/mL
same,MIC,Staphylococcus aureus [24],0.094 µg/mL
same,MIC,Staphylococcus aureus [25],6 µg/mL
same,MIC,Staphylococcus aureus [26],8 µg/mL
same,MIC,Staphylococcus aureus [27],8 µg/mL
same,MIC,Staphylococcus aureus [28],12 µg/mL
same,MIC,Staphylococcus aureus [29],256 µg/mL
same,MIC,Staphylococcus aureus [30],8 µg/mL
same,MIC,Staphylococcus aureus [31],0.094 µg/mL
same,MIC,Staphylococcus aureus [32],8 µg/mL
